Laboratory results: ChEMBL document CHEMBL1134543, “A rational approach to the design of selective substrates and potent nontransportable inhibitors of the excitatory amino acid transporter EAAC1 (EAAT3). new glutamate and aspartate analogues as potential neuroprotective agents” (J Med Chem, 2001)
Blank lines part the entries; values can stand above or below the compound they belong to. Activity calls are given as the source filed them. The rule behind the calls is not given here.

Tests used:
[1] = biological target: Glutamate receptor ionotropic, kainate; experiment: Binding affinity towards Ionotropic glutamate receptor kainate by displacement of [3H]-kainic acid radioligand; type: protein-complex assay
[2] = biological target: Glutamate NMDA receptor; experiment: Binding affinity towards NMDA receptor by displacement of [3H]CGP-39653 radioligand.; type: protein-complex assay
[3] = biological target: T1, Glutamate receptor ionotropic, AMPA (Rattus norvegicus, UniProt P19490+P19491+P19492+P19493); experiment: Binding affinity towards AMPA receptor by displacement of [3H]AMPA radioligand; type: protein-complex assay
[4] = biological target: T2, Excitatory amino acid transporter 3 (Rattus norvegicus) (UniProt P51907); experiment: Steady state transport rate by EAAC1 (EAAT3) in mammalian cells; type: cell-based
T2 sequence (whole entry): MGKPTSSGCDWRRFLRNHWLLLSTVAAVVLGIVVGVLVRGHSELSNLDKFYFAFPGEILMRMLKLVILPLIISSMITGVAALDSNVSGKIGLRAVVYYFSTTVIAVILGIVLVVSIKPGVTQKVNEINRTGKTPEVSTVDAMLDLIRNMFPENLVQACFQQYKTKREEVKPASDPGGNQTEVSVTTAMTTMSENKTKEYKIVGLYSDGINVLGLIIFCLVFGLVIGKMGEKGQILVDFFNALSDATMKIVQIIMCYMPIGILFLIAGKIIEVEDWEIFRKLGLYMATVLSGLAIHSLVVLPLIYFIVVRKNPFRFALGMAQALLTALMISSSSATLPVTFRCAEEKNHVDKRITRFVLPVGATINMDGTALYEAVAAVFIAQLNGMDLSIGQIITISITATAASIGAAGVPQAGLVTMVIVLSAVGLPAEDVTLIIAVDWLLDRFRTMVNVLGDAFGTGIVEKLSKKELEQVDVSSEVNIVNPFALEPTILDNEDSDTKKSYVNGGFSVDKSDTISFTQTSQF
Outline: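 Whole-cell currents from EAAC1-expressing mammalian cells (intracellular SCN-, Vm 0 mV, pH 7.4, 22 °C). Steady-state KS is taken from concentration dependence. Imax ratio is the current at saturating test compound relative to the current at saturating (1 mM) L-glutamate.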

[5] = biological target: Glutamate NMDA receptor (Rattus norvegicus) (UniProt P35439+Q00959+Q00960+Q00961+Q62645+Q8VHN2+Q9R1M7); experiment: Binding affinity towards NMDA receptor by displacement of [3H]CGP-39653 radioligand; Not active; type: protein-complex assay
[6] = biological target: T3, Excitatory amino acid transporter 3 (Rattus norvegicus, UniProt P51907); experiment: Inhibitory activity against EAAC1 (EAAT3) in absence of L-glutamic acid.
T3 sequence (P51907 whole entry): T2 sequence (whole entry)

[7] = biological target: Glutamate receptor ionotropic, AMPA (Rattus norvegicus) (UniProt P19491+P19492+P19493+P19490); experiment: Binding affinity towards AMPA receptor by displacement of [3H]-AMPA radioligand; Not active; type: protein-complex assay
[8] = biological target: T3, Excitatory amino acid transporter 3; experiment: Inhibitory activity against EAAC1 (EAAT3) in presence of 20 uM L-glutamic acid.
[9] = biological target: Glutamate receptor ionotropic, kainate (Rattus norvegicus) (UniProt P22756+Q01812+P42260+P42264+Q63273); experiment: Binding affinity towards Ionotropic glutamate receptor kainate by displacement of [3H]-kainic acid radioligand; Not active; type: protein-complex assay
[10] = biological target: T3, Excitatory amino acid transporter 3; experiment: Inhibitory activity against EAAC1 (EAAT3) in absence of L-glutamic acid in mammalian cells; type: cell-based
[11] = biological target: T3, Excitatory amino acid transporter 3; experiment: Inhibitory activity against EAAC1 (EAAT3) in presence of 20 uM L-glutamic acid in mammalian cells; type: cell-based
[12] = biological target: T1, Glutamate receptor ionotropic, AMPA; experiment: Binding affinity towards AMPA receptor by displacement of [3H]AMPA radioligand.; type: protein-complex assay

Structure (SMILES): O=C(O)c1nc(-c2ccccc2)oc1C(=O)O
- NA [5]: inactive
- Ki [6]: 75 µM
- NA [7]: inactive
- Ki [8]: 530 µM
- NA [9]: inactive

Structure (SMILES): N[C@@H](CCc1nc(C(=O)O)co1)C(=O)O
- Ki [1]: 8 µM
- Ki [2]: 3 µM
- Ki [12]: 41 µM
- Ks [4]: 100 µM

Structure (SMILES): N[C@@H](CC1=N[C@H](C(=O)O)CO1)C(=O)O
- NA [5]: inactive
- NA [7]: inactive
- Ks [4]: 31 µM
- NA [9]: inactive

Structure (SMILES): N[C@@H](CCC(=O)O)C(=O)O
- Ks [4]: 5.1 µM

Further lines, results first:

- Ki [1]: 14 µM
- Ki [2]: 9 µM
- Ki [3]: 103 µM
- Ks [4]: 730 µM
Structure (SMILES): N[C@@H](CCC1=N[C@H](C(=O)O)CO1)C(=O)O

- NA [5]: inactive
- NA [7]: inactive
- Ki [10]: 14 µM
- Ki [11]: 42 µM
- NA [9]: inactive
Structure (SMILES): O=C(O)[C@H]1N=C(c2ccccc2)O[C@@H]1C(=O)O
